In ChEMBL document CHEMBL4673404, “Covalent Inhibition of Wild-Type HIV-1 Reverse Transcriptase Using a Fluorosulfate Warhead” (ACS Med Chem Lett, 2021):

Key:
[1] = Cytotoxicity against human MT2 cells assessed as cell growth inhibition after 5 days by MTT assay; assay type: cell-based; conditions: time 5 day
Summary of the method: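 Human MT-2 T-cells were used in the same assay as the HIV-1 IIIB infection-protection test. CC50 was taken as the concentration inhibiting MT-2 cell growth by 50%, with measurements in triplicate.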

[2] = molecular target: T1, Human immunodeficiency virus type 1 reverse transcriptase (Human immunodeficiency virus 1, UniProt Q72547); assay: Inhibition of recombinant wild type HIV-1 reverse transcriptase using poly(rA)350/oligo(dT)16 as template/primer preincubated for 1 hr followed by substrate addition measured after 30 mins by pico-green reagent based fluorescence analysis
Summary of the method: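 Recombinant wild-type HIV-1 RT preincubated 1 h with inhibitor or DMSO. Substrate of r(A)350 template and d(T)16 primer then added, 30 min at room temperature. Quenched with EDTA, product detected with PicoGreen by fluorescence (ex 485/em 520 nm). Triplicate runs, normalized to DMSO controls to give IC50.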

[3] = molecular target: T1, Human immunodeficiency virus type 1 reverse transcriptase; assay: Covalent inhibition of recombinant wild type HIV-1 reverse transcriptase using poly(rA)350/oligo(dT)16 as template/primer preincubated followed by substrate addition measured after 30 mins by pico-green reagent based fluorescence analysis
[4] = Covalent inhibition of HIV-1 reverse transcriptase Tyr181Cys mutant; design: species or system Human immunodeficiency virus 1
[5] = molecular target: T1, Human immunodeficiency virus type 1 reverse transcriptase; assay: Covalent inhibition of recombinant wild type HIV-1 reverse transcriptase using poly(rA)350/oligo(dT)16 as template/primer preincubated followed by substrate addition measured after 48 hrs by pico-green reagent based fluorescence analysis
Summary of the method: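 Recombinant WT HIV-1 RT preincubated with inhibitor or DMSO control (1 h for line 3, 48 h for line 4). Substrate solution with r(A)350 template and d(T)16 primer then added, reacted 30 min at room temperature, and quenched with EDTA. Product quantified with PicoGreen by fluorescence (ex 485, em 520 nm). Triplicate runs, normalized to DMSO controls to give IC50.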

Row | IC50 [2] [nM] | SMILES | CC50 at 120 h [1] [nM] | IC50 [3] [nM] | IC50 [4] [nM] | IC50 [5] [nM]
1 | 3 | N#C/C=C/c1cc(Cl)cc(Oc2ccc(Cl)cc2OCCn2ccc(=O)[nH]c2=O)c1 | 10000 |  |  | 
2 |  | N#Cc1cc(Cl)cc(Oc2cc(OS(=O)(=O)F)ccc2OCCn2ccc(=O)[nH]c2=O)c1 | 100000 |  |  | 
3 |  | Cn1c(=O)ccn(CCOc2cc(OS(=O)(=O)F)ccc2Oc2cc(Cl)cc(C#N)c2)c1=O | 40000 | 246 |  | 
4 |  | N#Cc1cc(Cl)cc(Oc2ccc(S(=O)(=O)F)cc2OCCn2ccc(=O)[nH]c2=O)c1 | 90000 | 5000 |  | 
5 |  | N#Cc1cc(Cl)cc(Oc2ccc(OS(=O)(=O)F)cc2OCCn2ccc(=O)[nH]c2=O)c1 | 66000 | 103 | 45 | 163
6 |  | N#Cc1ccc2c(Oc3ccc(OS(=O)(=O)F)cc3OCCn3ccc(=O)[nH]c3=O)cc(Cl)cc2c1 | 15000 | 14.7 |  | 
7 |  | N#Cc1cc(Cl)cc(Oc2cc(OS(=O)(=O)F)ccc2Cl)c1 | 78000 | 833 |  | 
8 |  | N#Cc1cc2c(Oc3ccc(OS(=O)(=O)F)cc3OCCn3ccc(=O)[nH]c3=O)cc(Cl)cn2c1 | 26000 | 42.4 | 41 | 
9 |  | N#C/C=C/c1cc(Cl)cc(Oc2ccc(OS(=O)(=O)F)cc2OCCn2ccc(=O)[nH]c2=O)c1 | 45000 | 119 |  | 
10 |  | N#C/C=C/c1cc(F)cc(Oc2ccc(OS(=O)(=O)F)cc2OCCn2ccc(=O)[nH]c2=O)c1 | 42000 | 150 |  | 
11 |  | Cn1c(=O)ccn(CCOc2cc(OS(=O)(=O)F)ccc2Oc2cccn3cc(C#N)cc23)c1=O | 75000 | 164 | 202 | 1110
12 |  | N#Cc1cc(Cl)cc(Oc2ccc(OS(=O)(=O)F)cc2Cl)c1 | 50000 | 4900 |  | 
13 |  | N#Cc1ccc2c(Oc3ccc(OS(=O)(=O)F)cc3OCCn3ccc(=O)[nH]c3=O)cccc2c1 | 62000 | 82.3 |  | 
14 |  | N#Cc1cc2c(Oc3ccc(OS(=O)(=O)F)cc3OCCn3ccc(=O)[nH]c3=O)cc(F)cn2c1 | 55000 | 64 | 63 | 429
15 |  | Cn1c(=O)ccn(CCOc2cc(S(=O)(=O)F)ccc2Oc2cc(Cl)cc(C#N)c2)c1=O | 60000 | 375 |  | 
16 |  | Cc1ccnc2c1NC(=O)c1cccnc1N2C1CC1 [NEVIRAPINE] | > 100000 |  |  | 
17 |  | Cc1cc(/C=C/C#N)cc(C)c1Nc1ccnc(Nc2ccc(C#N)cc2)n1 [RILPIVIRINE] | 8000 | 38 |  | 
